From ChEMBL document CHEMBL1131138, “A novel class of orally active non-peptide bradykinin B2 receptor antagonists. 3. Discovering bioisosteres of the imidazo[1,2-a] pyridine moiety” (J Med Chem, 1998)

How the values were obtained:
Cavia porcellus [1] = experiment: In vivo inhibition of Bradykinin induced Bronchoconstriction in anaesthetized guinea pig following 1 mg/kg p.o.; format: functional; conditions: route oral
Outline: (§1)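 Male Hartley guinea pigs (470–750 g), fasted overnight, anesthetized with ip pentobarbital (30 mg/kg) and ventilated at 10 mL/kg, 60 breaths/min. Given alcuronium (0.5 mg/kg iv) and propranolol (10 mg/kg sc). BK 5 μg/kg iv, with bronchoconstriction read as peak pulmonary insufflation pressure (modified Konzett–Rössler).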

B2 bradykinin receptor [2] = target: T1, B2 bradykinin receptor (Homo sapiens, UniProt P30411); experiment: Inhibition specific binding of [3H]BK (1.0 nM) to human Bradykinin receptor B2 which was expressed in CHO (Chinese hamster ovary) cells by 50%.; format: cell-based
T1 sequence (P30411 whole entry): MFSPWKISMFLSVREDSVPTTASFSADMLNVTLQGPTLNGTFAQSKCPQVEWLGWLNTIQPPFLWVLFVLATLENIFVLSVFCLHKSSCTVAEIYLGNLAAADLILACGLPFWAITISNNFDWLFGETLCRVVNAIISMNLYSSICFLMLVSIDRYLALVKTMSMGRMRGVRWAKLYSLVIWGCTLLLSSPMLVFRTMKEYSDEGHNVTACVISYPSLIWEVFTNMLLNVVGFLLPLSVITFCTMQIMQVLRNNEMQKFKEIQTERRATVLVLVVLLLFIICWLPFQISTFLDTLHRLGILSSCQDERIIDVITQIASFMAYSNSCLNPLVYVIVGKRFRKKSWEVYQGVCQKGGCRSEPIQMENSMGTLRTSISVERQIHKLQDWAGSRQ
Outline: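 CHO (dhfr−) cells stably expressing human B2 receptor, seeded at 3.0 × 10^4 cells/well and cultured 1 day. Whole cells incubated with 1.0 nM [3H]BK plus compound for 2 h at 4 °C in HEPES/N-methyl-D-glucamine buffer pH 7.2 with bacitracin, enalaprilat and BSA. Washed, solubilized in SDS/NaOH and counted. Nonspecific binding with 1 μM BK; DMSO below 3%; three experiments.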

B2 bradykinin receptor [3] = target: T2, B2 bradykinin receptor (Cavia porcellus, UniProt O70526); experiment: Concentration required to inhibit specific binding of [ 3H]BK (0.06 nM) to Bradykinin receptor B2 in guinea pig ileum membrane preparations by 50%.; format: cell membranes
T2 sequence (O70526 whole entry): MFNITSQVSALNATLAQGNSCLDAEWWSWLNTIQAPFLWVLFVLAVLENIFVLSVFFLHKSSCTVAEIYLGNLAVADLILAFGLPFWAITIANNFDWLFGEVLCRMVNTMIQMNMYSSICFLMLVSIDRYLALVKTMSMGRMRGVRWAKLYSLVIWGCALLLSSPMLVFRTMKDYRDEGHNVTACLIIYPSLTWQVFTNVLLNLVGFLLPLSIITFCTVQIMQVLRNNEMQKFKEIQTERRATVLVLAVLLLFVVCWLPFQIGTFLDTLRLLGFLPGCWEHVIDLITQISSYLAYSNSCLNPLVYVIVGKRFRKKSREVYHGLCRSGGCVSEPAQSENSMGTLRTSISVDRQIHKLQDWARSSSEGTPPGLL
Outline: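 Ileal membranes from male Hartley guinea pigs (0.2 mg protein/mL) in TES buffer pH 6.8 with phenanthroline, bacitracin, DTT, captopril and BSA. Incubated with 0.06 nM [3H]BK plus compound for 60 min at room temperature, then filtered through GF/B and counted by scintillation.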

Cavia porcellus [4] = experiment: Inhibition of Bradykinin induced Bronchoconstriction in anaesthetized guinea pig at 0.32mg/kg, po; format: functional; outline: as §1

Compound | inhibition in vivo at 1 mg/kg (Cavia porcellus [1]) | IC50 (B2 bradykinin receptor [2]) | IC50 (B2 bradykinin receptor [3]) | inhibition in vivo at 0.32 mg/kg (Cavia porcellus [4])
Cc1ccc2cccc(OCc3c(Cl)ccc(N(C)C(=O)CNC(=O)/C=C/c4ccc(N5CCCC5=O)nc4)c3Cl)c2n1 | 89.9% | 5.2 nM | 0.13 nM | 68.6%
CNC(=O)c1ccc(/C=C/C(=O)NCC(=O)N(C)c2ccc(C)c(COc3cccc4ccc(C)nc34)c2C)cc1 | 90.5% | 4.8 nM | 0.97 nM | 79%
Cc1ccc2cccc(OCc3c(Cl)ccc(N(C)C(=O)CNC(=O)/C=C/c4ccc(C(=O)Nc5cccnc5)cc4)c3Cl)c2n1 | 46.8% | 7.5 nM | 0.62 nM | –
Cc1ccc2cccc(OCc3c(C)ccc(N(C)C(=O)CNC(=O)/C=C/c4ccc(N5CCCC5=O)cc4)c3C)c2n1 | 94.9% | 9.3 nM | 0.47 nM | 75.7%
Cc1ccc2cccc(OCc3c(Cl)ccc(N(C)C(=O)CNC(=O)/C=C/c4ccc(C(=O)Nc5ccccn5)cc4)c3Cl)c2n1 | – | 30 nM | 11 nM | –
Cc1ccc2cccc(OCc3c(Cl)ccc(N(C)C(=O)CNC(=O)/C=C/c4ccc(C(=O)Nc5ccccc5)cc4)c3Cl)c2n1 | – | 11 nM | 6.3 nM | –
CC(=O)Nc1ccc(/C=C/C(=O)NCC(=O)N(C)c2ccc(Cl)c(COc3cccc4ccc(C)nc34)c2Cl)cc1 | 80% | 1.9 nM | 0.5 nM | 33.2%
CNC(=O)c1ccc(/C=C/C(=O)NCC(=O)N(C)c2ccc(C)c(COc3cccc4c3nc(SC)n4C)c2C)cc1 | – | 79 nM | 9.5 nM | –
CNC(=O)c1ccc(/C=C/C(=O)NCC(=O)N(C)c2ccc(Cl)c(COc3cccc4c(C)c(C)oc34)c2Cl)cc1 | – | 270 nM | 23 nM | –
CC(=O)Nc1ccc(/C=C/C(=O)NCC(=O)N(C)c2ccc(Cl)c(COc3cccc4ccc(C)nc34)c2Cl)cn1 [FR-173657] | 94.4% | 1.4 nM | 0.46 nM | 73.2%
CNC(=O)c1ccc(/C=C/C(=O)NCC(=O)N(C)c2ccc(Cl)c(COc3cccn4c(Br)c(C)nc34)c2Cl)cc1 | – | 9 nM | – | –
Cc1ccc2cccc(OCc3c(Cl)ccc(N(C)C(=O)CNC(=O)/C=C/c4ccc(NC(=O)c5ccncc5)nc4)c3Cl)c2n1 | 68.8% | 2.8 nM | 3.3 nM | –
CNC(=O)c1ccc(/C=C/C(=O)NCC(=O)N(C)c2ccc(Cl)c(COc3cccc4ccc(C)nc34)c2Cl)cn1 | 93.9% | 4.6 nM | 0.68 nM | 68.4%
CC(=O)Nc1ccc(/C=C/C(=O)NCC(=O)N(C)c2ccc(C)c(COc3cccc4ccc(C)nc34)c2C)cn1 | 98.2% | 8.5 nM | 0.82 nM | 55.5%
Cc1cnc2cccc(OCc3c(C)ccc(N(C)C(=O)CNC(=O)/C=C/c4ccc(C(=O)N(C)C)cc4)c3C)c2n1 | – | 130 nM | 4.1 nM | –
CNC(=O)c1ccc(/C=C/C(=O)NCC(=O)N(C)c2ccc(Cl)c(COc3cccc4c3nc(-c3ccccc3)n4C)c2Cl)cc1 | – | > 1000 nM | 510 nM | –
CNC(=O)c1ccc(/C=C/C(=O)NCC(=O)N(C)c2ccc(C)c(COc3cccc4ncc(C)nc34)c2C)cn1 | – | 590 nM | 18 nM | –
CNC(=O)c1ccc(/C=C/C(=O)NCC(=O)N(C)c2ccc(C)c(COc3cccc4c3nc(N(C)C)n4C)c2C)cc1 | – | 160 nM | 38 nM | –
CCOc1nc2c(OCc3c(C)ccc(N(C)C(=O)CNC(=O)/C=C/c4ccc(C(=O)NC)cc4)c3C)cccc2n1C | – | 730 nM | 90 nM | –

Compound | inhibition in vivo at 1 mg/kg (Cavia porcellus [1]) | IC50 (B2 bradykinin receptor [2]) | IC50 (B2 bradykinin receptor [3]) | inhibition in vivo at 0.32 mg/kg (Cavia porcellus [4])
Cc1ccc2cccc(OCc3c(C)ccc(N(C)C(=O)CNC(=O)/C=C/c4ccc(N5CCCC5=O)nc4)c3C)c2n1 | – | 39 nM | 1.4 nM | –
CC(=O)Nc1ccc(/C=C/C(=O)NCC(=O)N(C)c2ccc(C)c(COc3cccc4ncc(C)nc34)c2C)cn1 | – | 130 nM | 48 nM | –
CCOC(=O)Cc1nc2c(OCc3c(C)ccc(N(C)C(=O)CNC(=O)/C=C/c4ccc(C(=O)NC)cc4)c3C)cccc2n1C | – | 8400 nM | 1100 nM | –
CCn1c(C)nc2c(OCc3c(Cl)ccc(N(C)C(=O)CNC(=O)/C=C/c4ccc(C(=O)NC)cc4)c3Cl)cccc21 | – | 48 nM | 8.9 nM | –
CNC(=O)c1ccc(/C=C/C(=O)NCC(=O)N(C)c2ccc(C)c(COc3cccc4ccc(C)nc34)c2C)cn1 | – | 58 nM | 2.2 nM | –
Cc1cnc2cccc(OCc3c(C)ccc(N(C)C(=O)CNC(=O)/C=C/c4ccc(N5CCCC5=O)cc4)c3C)c2n1 | – | 46 nM | 2.4 nM | –
Cc1ccc2cccc(OCc3c(Cl)ccc(N(C)C(=O)CNC(=O)/C=C/c4ccccc4)c3Cl)c2n1 | 25.2% | 340 nM | 0.69 nM | –
CNC(=O)c1ccc(/C=C/C(=O)NCC(=O)N(C)c2ccc(C)c(COc3cccc4c3nc(NC)n4C)c2C)cc1 | – | 670 nM | 94 nM | –
CNC(=O)c1ccc(/C=C/C(=O)NCC(=O)N(C)c2ccc(C)c(COc3cccc4c3nc(COC)n4C)c2C)cc1 | – | 9100 nM | 1000 nM | –
CNC(=O)c1ccc(/C=C/C(=O)NCC(=O)N(C)c2ccc(C)c(COc3cccc4ncc(C)nc34)c2C)cc1 | – | 17 nM | 3.5 nM | –
COc1nc2c(OCc3c(Cl)ccc(N(C)C(=O)CNC(=O)/C=C/c4ccc(NC(C)=O)nc4)c3Cl)cccc2n1C | 55.4% | 4.2 nM | 0.65 nM | –
CNC(=O)c1ccc(/C=C/C(=O)NCC(=O)N(C)c2ccc(C)c(COc3cccc4c3nc(C(C)=O)n4C)c2C)cc1 | – | 94 nM | 200 nM | –
Cc1ccc2cccc(OCc3c(Cl)ccc(N(C)C(=O)CNC(=O)/C=C/c4ccc(C(=O)Nc5ccncc5)cc4)c3Cl)c2n1 | 29.5% | 1.8 nM | 1.1 nM | –
COc1nc2c(OCc3c(Cl)ccc(N(C)C(=O)CNC(=O)/C=C/c4ccc(C(=O)N(C)C)cc4)c3Cl)cccc2n1C | 87.7% | 14 nM | 0.94 nM | –
Cc1nc2c(OCc3c(Cl)ccc(N(C)C(=O)CNC(=O)/C=C/c4ccc(C(=O)N(C)C)cc4)c3Cl)cccn2c1Br | – | 2.2 nM | – | –
Cc1ccc2cccc(OCc3c(Cl)ccc(N(C)C(=O)CNC(=O)/C=C/c4ccc(C(=O)Nc5ccncc5)nc4)c3Cl)c2n1 | 60% | 2.5 nM | 15 nM | –
Cc1cnc2cccc(OCc3c(Cl)ccc(N(C)C(=O)CNC(=O)/C=C/c4ccc(C(=O)N(C)C)cc4)c3Cl)c2n1 | – | 44 nM | 1.9 nM | –
Cc1cnc2cccc(OCc3c(Cl)ccc(N(C)C(=O)CNC(=O)/C=C/c4ccc(N5CCCC5=O)cc4)c3Cl)c2n1 | – | 26 nM | 1.1 nM | –
